High-throughput results: PubChem, several laboratories
STAT1 activator: activators of IFN-gamma induced STAT1 signaling | NIH 3T3 STAT1-luciferase reporter, luminescence; 100% = IFN-gamma alone, no compound | activation (% of control), % at 5.5 µM | 2.6% of 200,000 active | AID 932;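 active means activation above the screen-wide mean activation plus 3 SD, cut at about 130% in these data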;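 further: raw ratio to IFN-gamma control signal so 100% means no change and 0% no light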
HSV replic up: increases HSV replication in cells | HSV replication augmentation in cells, fold increase | maximum fold increase | 0.005% of 220,000 active; in the data active means maximum fold increase above about 1.5; inconclusive means no clear call, values can overlap the other calls; tested in PC3 cells
STAT1 inh: STAT1 signaling inhibition. NIH 3T3 STAT1-luciferase reporter, IFN-gamma, luminescence. inhibition, % at 5.5 µM. 0.35% of 200,000 active;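 active means inhibition above a set limit, the mean inhibition across all tested compounds plus 3 SD, cut at about 34% in these data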;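 further: 0% = IFN-gamma with DMSO and 100% = IFN-gamma with 300 µM nifuroxazide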
STAT3 inh: reduces IL-6 driven STAT3 reporter signal; inhibition, % at 5.5 µM; U3A cells, IL-6 STAT3-luciferase reporter, luminescence; host cell line lacks STAT1; 0.89% of 190,000 active;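 active means inhibition above the mean inhibition across all screened compounds plus 3 SD, cut at about 44% in these data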;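 further: 0% = DMSO only wells and 100% = 100 µM nifuroxazide control wells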
Cl transport mod: modulators of human KCC2 chloride dependent transport. Q9H2X9. KCC2 cells, thallium flux FluoZin-2 fluorescence. B-score of Tl+ flux slope (higher = more flux/activation; lower = inhibition) at 10 µM. 2.2% of 190,000 active;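 active means thallium flux slope and its plate-corrected score both differing from the plate sample mean at a set confidence after two filtering rounds, in either direction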;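 further: slope of fluorescence scaled to starting intensity during 10 to 20 s after thallium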
STAT3 activator: STAT3 signaling activation; U3A cells, IL-6 STAT3-luciferase reporter, luminescence; 100% = signal with IL-6 EC80 alone; activation (% of control), % at 5.6 µM; AID 871; 0.91% of 190,000 active;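 active means activation above the screen-wide mean of compound activation plus 3 SD, cut at about 130% in these data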;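 further: 0% = background luminescence of wells with medium and substrate only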
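system = STAT3-luciferase reporter U3A cells | reagent = IL-6 stimulus at 33 ng/mL final | timing = 1 h compound pre-exposure, 6 h IL-6 stimulation, 37 °C | measured by = luminescence | evaluation = % activation versus median of IL-6-stimulated wells | control set = IL-6-only wells as 100% reference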
STAT1 act conf: confirmation of STAT1 signaling activators. 97% of 1,200 active. shares compounds with STAT1 activator. activation (% of control), % at 5.7 µM. NIH 3T3 STAT1-luciferase reporter, IFN-gamma potentiation, luminescence; 100% = IFN-gamma EC80 alone, no compound;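 active means activation above a set limit carried over from the earlier primary STAT1 screen, cut at about 140% in these data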;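 further: simple ratio to median IFN-gamma plus DMSO wells so 0% means no light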
NFkB act STAT1ct: activates NF-kappaB, counter-screen to STAT1 activators; HEK293T NF-kB luciferase reporter, TNF-alpha stimulated, luminescence; 100% = TNF-alpha with vehicle only; activation (% of control), % at 5.7 µM; shares compounds with STAT1 activator; 43% of 1,200 active; AID 1306;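 active means activation above the mean of solvent-only control wells plus 3 SD, set per campaign, cut at about 130% in these data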;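 further: TNF-alpha given at a submaximal dose yielding about 80% of full reporter signal; values are well signal over median control so 100% means no change and 0% no light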
STAT3 act STAT1c: activates human STAT3, counter-screen to STAT1 activators; shares compounds with STAT1 activator; U3A cells STAT3-luciferase reporter, IL-6, luminescence; cells lack STAT1; 100 = IL-6 alone, no compound effect; activation (% of control), % at 5.7 µM; 46% of 1,200 active; AID 1316;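 active means activation above the solvent-only control well mean plus 3 SD, set per plate batch, cut at about 110% in these data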;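 further: 0% = no luminescence and 100% = median IL-6 plus DMSO wells; higher means more STAT3 reporter activation so hits are non-selective activators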
Numbers without * were called inactive; i = inactive; ? = inconclusive; . = no result shown. Shown are actives, neighbours in structure and some others; about 5.5% of the full set was active somewhere.

SMILES | STAT1 activator | HSV replic up | STAT1 inh | STAT3 inh | Cl transport mod | STAT3 activator | STAT1 act conf | NFkB act STAT1ct | STAT3 act STAT1c
Nc1nc(-c2cccnc2)nc2sc3c(c12)CCCC3 | 159* | i | -67 | 6 | -0.2 | 98 | 213* | 146* | 116*
O=C(N/N=C/c1ccc(Br)cc1)c1ccc(Br)o1 | 159* | i | -67 | -2 | -0.58 | 104 | 190* | 137* | 113*
Nc1c(-c2ccc(Cl)cc2)cnn1-c1cccc(C(F)(F)F)c1 | 121 | i | -24 | 20 | . | 92 | . | . | .
N/C(=N\OC(=O)c1ccc2c(c1)OCO2)c1cccc([N+](=O)[O-])c1 | 153* | i | -61 | -4 | 0.16 | 106 | 198* | 126 | 118*
O=C(O)CC(NC(=O)C(c1ccccc1)c1ccccc1)c1ccc(F)cc1 (stereo unspecified) | 100 | i | 0 | 16 | 1.1 | 91 | . | . | .
Cc1ccc(S(=O)(=O)N(C)c2ccc(OCC(=O)O)cc2)cc1 | 100 | i | 2 | -2 | . | 102 | . | . | .
CC(C)(C)c1ccc(-c2nc(C#N)c(NCCCn3ccnc3)o2)cc1 | . | i | . | . | 0.68 | . | . | . | .
CC(=O)OCCCN1c2ccccc2Nc2nnc(-c3ccccc3)cc21 | 158* | i | -63 | 14 | -1.2 | 92 | 192* | 127 | 95
Clc1ccc(Nc2nc(C3CC3)cs2)cc1 | 154* | . | -59 | 13 | -0.0022 | 96 | 188* | 142* | 101
O=[N+]([O-])c1ccc(F)cc1OCc1nc(-c2cccs2)no1 | 172* | i | -81 | 4 | -0.16 | 106 | 203* | 145* | 120*
O=C(/C=C/c1ccc2c(c1)OCO2)Nc1nc(-c2ccc(F)cc2F)cs1 | 97 | i | 3 | 22 | 0.012 | 84 | . | . | .
CCOC(CNC(=O)c1ccc2c(c1)ncn2-c1ccc(F)c(F)c1)OCC | 112 | i | -13 | 9 | -1.6 | 94 | . | . | .
Clc1cccc(Sc2ccc(-c3ccccn3)s2)c1 | . | i | . | . | 0.064 | . | . | . | .
COc1cc(C(=O)Nc2ccc(S(=O)(=O)Nc3ncccn3)cc2)c([N+](=O)[O-])cc1OC | 97 | i | 0 | -1 | 0.43 | 105 | . | . | .
Cc1ccc(N=C/C(C(=O)C(F)(F)F)=C(\O)c2ccco2)cc1Cl | 183* | i | -92 | 2 | -0.71 | 100 | 221* | 125 | 144*
COc1ccccc1-c1nc(-c2ccc(C)nc2OC)no1 | 157* | i | -62 | 10 | -0.76 | 94 | 165* | 126 | 103
Cc1ccc(C(=O)COC(=O)c2cc(=O)[nH]c3ccccc23)cc1C | 163* | i | -70 | 4 | 0.37 | 99 | 203* | 136* | 121*
O=c1c2ccccc2nnn1CSc1ccccc1 | 165* | i | -72 | 25 | -0.71 | 78 | 192* | 109 | 100
Cc1cccc(Nc2nc(-c3ccccn3)cs2)n1 | 191* | i | -90 | 13 | -2.4 | 92 | 271* | 139* | 110
Cc1ccc2nc(NC(=O)c3ccc(OCC4CCCO4)cc3)sc2c1 (stereo unspecified) | 158* | i | -62 | 4 | -0.7 | 96 | 148* | 116 | 91
CC(=O)Nc1ccc2nc(-c3ccccc3)cn2c1 | 155* | i | -58 | 10 | 0.49 | 91 | 198* | 115 | 100
CC(C)c1ccc(NC(=O)N2CCc3ccccc3C2)cc1 | 156* | i | -62 | -9 | -1.3 | 114 | 148* | 131 | 120*
CN(/N=C/c1ccc2c(c1)OCO2)c1ccccc1 | 155* | i | -61 | 2 | 0.34 | 101 | 180* | 139* | 108
O=C(Nc1ccc2c(c1)CCC2)c1ccccc1 | 181* | i | -89 | 16 | -0.3 | 84 | 237* | 132 | 102
O=C(COc1ccc(F)cc1Br)N1CCc2ccccc21 | 166* | i | -71 | 13 | 0.067 | 88 | 223* | 135* | 115*
SMILES | STAT1 activator | HSV replic up | STAT1 inh | STAT3 inh | Cl transport mod | STAT3 activator | STAT1 act conf | NFkB act STAT1ct | STAT3 act STAT1c
Cc1cc(C(F)(F)F)nc(SCCN2CCOCC2)c1C#N | 83 | i | 17 | 7 | -0.87 | 97 | . | . | .
O=C(CCc1nnc(CCCc2ccccc2)o1)N1CCCCCC1 | 153* | i | -61 | -2 | 0.21 | 105 | 142* | 122 | 107
CCCCSc1nnc(-c2ccccc2NC(C)=O)c(=O)[nH]1 | 108 | i | -9 | 7 | 0.39 | 104 | . | . | .
Cc1ccc(NC(=O)Cn2nnc3ccccc32)cc1 | 126 | i | -31 | -23 | 0.053 | 121 | . | . | .
Cc1ccc(NC(=S)c2ccc(N(C)C)cc2)cc1 | 170* | i | -77 | 34 | -0.16 | 73 | 201* | 129 | 102
c1cncc(CNc2ncnc3sccc23)c1 | 90 | i | 12 | 8 | -0.0045 | 94 | . | . | .
Cc1nn(-c2cccc(Cl)c2)c(Cl)c1/C=N/NC(=O)c1cccnc1 | 107 | i | -8 | 9 | -1.9 | 94 | . | . | .
C(=N\N=C\c1cccs1)/c1cccs1 | 167* | i | -77 | 20 | 0.74 | 87 | 189* | 128 | 106
C=CCNC(=S)NNC(=O)COc1ccc2cc(Br)ccc2c1 | 152* | i | -58 | 5 | -1.5 | 99 | 152* | 125 | 104
CC1Cc2ccccc2N1C(=O)c1ccc2snnc2c1 (stereo unspecified) | 96 | i | 5 | -2 | . | 104 | . | . | .
CCC1CCC(NC(=O)Nc2cccc(OC)c2)CC1 (stereo unspecified) | 159* | i | -67 | -12 | -1.1 | 113 | 168* | 132 | 123*
Cc1cc(C(=O)NCCC2=CCCCC2)c(C)o1 | 155* | i | -47 | 12 | 0.17 | 93 | 181* | 120 | 110
CCOC(=O)/C(=C/C=C1\Sc2ccccc2N1CC)C(C)=O | 104 | ? | -5 | 21 | i | 83 | . | . | .
c1ccc(-c2csc(N3CCSCC3)n2)cc1 | 160* | i | -63 | 4 | 0.071 | 97 | 129* | 126 | 96
COc1ccccc1/C=C/C(=O)Nc1ccc2c(c1)CCC2 | 161* | i | -66 | -12 | 0.22 | 108 | 197* | 147* | 112*
CCOc1ccc(-n2c(SCc3ccc([N+](=O)[O-])cc3)nnc2-c2ccc(OC)cc2)cc1 | 105 | i | -6 | -3 | 0.087 | 105 | . | . | .
